The whole screen tested about 2,400 compounds, of which fewer than 10 were called active. The list is a sample of the results. A number with no mark means an inactive call.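 The calls were made as follows: active = activation of at least 50%; inactive = the rest.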
These compounds were tested against G-protein coupled receptor 183 (Homo sapiens) (UniProt P32249) (assay: EBI2 agonist activity of antagonist hits, confirmation, counter-screen for EBI2 antagonist project, cell-based, single concentration, agonist mode, luminescence (AID 652000)). Conditions: EBI2-expressing cells, 60 min, at 5 µM, hits give high values, 0% vehicle, 100% 7α,25-dihydroxycholesterol control.
Chain of G-protein coupled receptor 183 (Homo sapiens) (P32249 whole entry, looked up): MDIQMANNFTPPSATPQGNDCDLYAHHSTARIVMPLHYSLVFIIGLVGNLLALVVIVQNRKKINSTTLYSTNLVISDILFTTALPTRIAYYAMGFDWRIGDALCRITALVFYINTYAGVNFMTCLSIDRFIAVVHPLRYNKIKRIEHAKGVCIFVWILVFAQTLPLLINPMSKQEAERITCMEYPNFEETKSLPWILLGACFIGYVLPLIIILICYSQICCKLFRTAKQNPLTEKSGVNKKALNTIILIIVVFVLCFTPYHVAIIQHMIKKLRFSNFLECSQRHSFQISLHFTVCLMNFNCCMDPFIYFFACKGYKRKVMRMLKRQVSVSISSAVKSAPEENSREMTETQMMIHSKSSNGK
Summary of the method: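 Material: beta-arrestin reporter cell line | Probe or stimulus: Test wells without oxysterol | Compound: Single concentration, 2.5 nL of 10 mM stock | Times: Overnight seeding and 60-min compound at 37°C, 60-min detection at 25°C | Signal: Luminescence after adding detection reagent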

Row | SMILES | activation [%]
1 | O=C(NCc1ccc(Cl)cc1)C1CCN(S(=O)(=O)c2cccs2)CC1 | 0.21
2 | O=C(CCNS(=O)(=O)c1ccccc1)NCCSc1ccc(Br)cc1 | -1.84
3 | Cc1ccc(O/C=C2\OC(=O)c3ccccc32)cc1 | -0.84
4 | O=C(COc1ccc2ccccc2c1)N1CCN(C(=O)c2cccs2)CC1 | 0.16
5 | COc1ccc(/C=C/C(=O)c2ccc(OC)cc2O)cc1 | -0.61
6 | Fc1ccc(N2CCN(Cc3cnc(Oc4ccc(Br)cc4)s3)CC2)cc1 | 1.8
7 | CCOC(=O)N1CCN(C(=O)COc2ccc(Cl)cc2C)CC1 | 0.57
8 | CN(Cc1ccc(F)cc1)C(=O)COc1ccc2ccccc2c1 | 0.62
9 | Cc1ccc(S(=O)(=O)N2CCN(C(=O)CSc3cc(C)ccc3C)CC2)c(C)c1 | 1.03
10 | Cc1ccc2oc(=O)c3cnn(CC(=O)N(Cc4ccco4)C4CCCCC4)c3c2c1 | -0.75
11 | Cc1cc(C)cc(Oc2nc3c(C)cccn3c(=O)c2/C=C(\C#N)C(=O)NC2CCS(=O)(=O)C2)c1 (stereo not drawn) | -1.11
12 | Cc1cc(Cl)c2oc(C(=O)N3CCC(O)(c4ccccc4)CC3)c(C)c2c1 | -0.43
13 | COc1ccc(CNC(=O)CN(c2ccc(OC)c(Cl)c2)S(=O)(=O)c2ccc(C)cc2)cc1 | -1.61
14 | Cc1ccc(N2CC(C(=O)Nc3ccc(S(=O)(=O)N4CCCC4)cc3)CC2=O)cc1C (stereo not drawn) | 1.21
15 | O=C(C(c1ccccc1)c1ccccc1)N1CCN(CC(O)COc2ccccc2)CC1 (stereo not drawn) | -0.02
16 | O=C(CC(c1ccccc1)c1ccccc1)NCC(O)c1ccc([N+](=O)[O-])cc1 (stereo not drawn) | -0.61
17 | Cc1ccc(S(=O)(=O)N2CCN(CC(=O)N/N=C/c3ccc(Br)s3)CC2)cc1 | 0.71
18 | N#CC(=C1CCCC1)c1nc(-c2ccc(Cl)cc2)cs1 | -0.93
19 | Cc1cc(OCC(=O)N2CCN(c3ncccn3)CC2)ccc1Cl | 1.39
20 | O=C(/C=C/c1ccc(Cl)cc1)N1CCN(c2ccccc2[N+](=O)[O-])CC1 | 1.03
21 | O=C(Nc1ncc2c(n1)CC(c1ccco1)CC2=O)c1ccc(Cl)cc1 (stereo not drawn) | 1.34
22 | CCOc1ccc(CCN2C(=S)N([C@@H](CC(C)C)CN3CCC[C@@H]3CN3C(=S)NC[C@@H]3Cc3ccc(O)cc3)C[C@@H]2Cc2ccc(O)cc2)cc1 | -0.93

Row | SMILES | activation [%]
23 | COc1ccc(OCC(=O)N2CCN(C(=O)COc3ccccc3)CC2)cc1 | -0.25
24 | O=C(NNC(=O)c1ccc2ccccc2c1)c1ccc(Cl)cc1 | 0.21
25 | COc1cccc(-c2cc(C(=O)N3CCN(c4ccccc4OC)CC3)no2)c1 | -0.66
26 | COc1ccc(-c2cc(C3CCN(c4ncccc4[N+](=O)[O-])CC3)[nH]n2)cc1 | -0.52
27 | FC(F)(F)Oc1ccccc1C(c1nnnn1C1CCCCC1)N1CCN(C/C=C/c2ccccc2)CC1 (stereo not drawn) | 2.25
28 | Cc1ccc(OCC(=O)N2CCN(C(=O)c3cccnc3)CC2)cc1 | 0.16
29 | CC1CCc2sc3nc(N4CCN(CCO)CC4)n4ncnc4c3c2C1 (stereo not drawn) | 1.12
30 | Cc1nc2ccc(C(=O)N3CCN(c4ccccc4)CC3)cc2s1 | -1.39
31 | Cc1cs/c(=N\N=C\c2ccc(O)cc2)n1Cc1ccco1 | -0.2
32 | CCOc1ccc(CN(Cc2ccco2)S(=O)(=O)c2ccc(-n3cnnn3)c(OC)c2)cc1 | 0.3
33 | Fc1ccccc1/C=N/Nc1cc(N2CCCCC2)ncn1 | -1.29
34 | CC(C)Cn1c(N2CCN(C(=O)/C=C/c3ccccc3)CC2)nc2ccccc21 | -1.2
35 | COc1cccc(NC(=O)Cn2c3ccccc3c3nc4n(c(=O)c32)CCS4)c1 | -1.89
36 | Cc1ccc(OCCNC(=O)CCNS(=O)(=O)c2ccc(Br)cc2)cc1 | -0.93
37 | CCN(CC(=O)NCc1cccs1)C(=O)/C=C/c1ccc(C)cc1 | 0.57
38 | Cc1cccc(N2CCN(C(=O)c3cc4c(=O)[nH]c5ccccc5c4n3C)CC2)c1C | 2.57
39 | O=C(COc1ccc2c(c1)CCC2)N1CCN(c2ccc(F)cc2)CC1 | -1.43
40 | O=C(COc1ccc(Cl)cc1)N1CCN(c2cccc(C(F)(F)F)c2)CC1 | 1.62
41 | Cc1nc(-c2ccccc2)sc1C(=O)/C=C/c1ccccc1 | 1.39
42 | N#Cc1ccc(C(c2nnnn2CCc2ccccc2)N2CCCCCC2)cc1 (stereo not drawn) | 0.07
43 | COc1ccccc1N1CCN(C(=O)c2cc(=O)c3cc(C)ccc3o2)CC1 | 0.39
44 | O=C(c1cc2cc(F)ccc2[nH]1)N1CCN(c2ccc(F)cc2)CC1 | 1.94

Row | SMILES | activation [%]
45 | COc1ccc(NC(=O)N2CCC(Cc3ccccc3)CC2)cc1 | -0.34
46 | Cc1ccc(-c2nn(-c3ccccc3)cc2/C=C/C(=O)Nc2cccc(S(N)(=O)=O)c2)cc1 | 1.07
47 | Cc1cccc(NC(=O)CN2CCN(C(=O)C3CCN(C(=O)/C=C/c4ccccc4)CC3)CC2)c1C | -0.88
48 | Cc1ccc2oc(=O)c3cnn(CC(=O)N4CCCCCC4)c3c2c1 | -0.61
49 | CC(=O)c1nn(-c2ccc(C)cc2)cc1C(=O)c1cccc(Br)c1 | 1.07
50 | COc1ccc([C@H]2CC(=O)C=C(c3ccc(C)cc3)C2)cc1 | 1.12
51 | CCOc1ccc(C(C)=O)cc1COC(=O)c1cnc(Cl)c(Cl)c1 | -0.57
52 | O=C(c1cc2ccccc2s1)N1CCN(c2ccccn2)CC1 | -1.48
53 | CCC1Nc2ncnc(N3CCN(c4ccccc4)CC3)c2N(Cc2ccc(Cl)cc2)C1=O (stereo not drawn) | -4.52
54 | CC1(Cc2ccccc2C#N)C(=O)Nc2ccc(-c3ccc4[nH]ccc4c3)cc21 (stereo not drawn) | -0.66
55 | O=C(c1cc2ccccc2o1)N1CCN(S(=O)(=O)c2ccc(Cl)s2)CC1 | 0.16
56 | COc1ccc(Nc2cc(Sc3ccc(OC)cc3)ncn2)cc1 | -0.07
57 | COc1ccc(-n2c(Cc3cccn3C)nnc2SCC(=O)Nc2cc(C)cc(C)c2)cc1 | 0.66
58 | COc1ccc([C@H]2CC(=O)C=C(/C=C/c3ccc(Cl)cc3)C2)cc1 | -0.43
59 | COc1ccccc1CCNC(=O)C1CCN(C(=O)/C=C/c2ccccc2)CC1 | -0.16
60 | COc1ccc(C(c2nnnn2C2CCCC2)N2CCN(C/C=C/c3ccccc3)CC2)cc1 (stereo not drawn) | -0.25
61 | CN1CCc2ccccc2C1Cc1ccccc1NC(=O)c1sc2ccccc2c1Cl (stereo not drawn) | -0.98
62 | Cc1ccc(-n2ncc3c(=O)n(-c4ccc(C)c(C)c4)c(-c4ccco4)nc32)cc1 | -1.66
63 | O=C(Nc1ccc(S(=O)(=O)N2CCCCC2)cc1)C1CC(=O)N(c2ccc(F)cc2)C1 (stereo not drawn) | 0.98
64 | O=C(c1cc(=O)c2ccccc2o1)N1CCN(c2ccccc2)CC1 | 2.48
65 | CCCC1CCC(=NNC(=S)NCCc2ccccc2)CC1 (stereo not drawn) | -1.07
66 | Cc1cccc(N=C2NC(=O)/C(=C/c3cn(C)c4ccccc34)S2)c1 | -0.07

Row | SMILES | activation [%]
67 | COc1ccc(-c2cc(NC=O)c3ncc(-c4cccc(C(=O)N(C)C)c4)n3c2)c(OC)c1 | -1.02
68 | Cc1ccc(CSCCNC(=O)CN(c2ccc(F)cc2)S(C)(=O)=O)cc1 | 0.84
69 | CC(C)N(Cc1ccccc1)C(=S)Nc1ccc(OC(F)F)cc1 | 0.07
70 | CC(C)Cc1ccc(-c2cc3nc(NCc4cccc(Cl)c4)ccn3n2)cc1 | -1.2
71 | CCOC(=O)N1CCN(C(=O)CSc2ccc(Cl)cc2)CC1 | 2.07
72 | Cc1ccc(SCC(=O)N2CCN(c3ccc(F)cc3)CC2)cc1 | 4.12
73 | CC(=O)/C(=N\Nc1ccc(Cl)cc1Cl)Sc1cccc2cccnc12 | -1.34
74 | O=C(NCc1ccc(Cl)cc1)c1cc(=O)nc2sc(-c3ccccc3)nn12 | -0.48
75 | COc1ccc(OC)c(C(=O)c2coc3ccc(O)c(CN4CCOCC4)c23)c1 | 0.62
76 | O=C(/C=C/c1cccc(C(F)(F)F)c1)N1CCN(c2ccccn2)CC1 | -0.93
77 | Cc1cccc(OCC(O)CN2CCN(S(=O)(=O)c3ccc(C)cc3C)CC2)c1 (stereo not drawn) | -0.98
78 | COc1ccc(-c2cn(-c3ccc(OC)cc3)c(=S)[nH]2)cc1 | 1.66
79 | O=C(CSc1ccccc1)Nc1cc(Cl)ccc1Oc1ccccc1 | -1.48
80 | CCC(C)(C)NC(=O)c1cc([N+](=O)[O-])ccc1N1CCCCC1 | -1.43
81 | CCOC(=O)N1CCN(C(=O)COc2ccc(Br)cc2)CC1 | 1.84
82 | O=C(NCCNc1ccc([N+](=O)[O-])cc1)c1cccc2c(Br)cccc12 | 0.12
83 | COc1ccccc1N1CCN(C(=O)c2cc(-c3ccc(Br)cc3)on2)CC1 | 1.43
84 | Cc1cccc(C)c1-n1nnnc1C(CCc1ccccc1)N1CCN(C/C=C/c2ccccc2)CC1 (stereo not drawn) | -1.39
85 | O=C(CCc1ccccc1)NNC(=O)COc1ccc(Cl)cc1 | 0.21
86 | COc1ccc(-c2nc(N)ncc2-c2ccc(Cl)cc2)c(O)c1 | 1.03
87 | COc1cc(/C=C(\C#N)C(=O)Nc2ccc3ccccc3c2)c([N+](=O)[O-])cc1OC | -0.75
88 | O=C(COc1ccc(Cl)cc1)N1CCN(S(=O)(=O)c2ccc(Cl)cc2)CC1 | 1.62
